Test results published in ChEMBL document CHEMBL1135825, “Antitumor AHMA linked to DNA minor groove binding agents: synthesis and biological evaluation” (J Med Chem, 2002).

Columns and labels:
[1] = Cytotoxicity against human nasopharyngeal carcinoma BM-1; format: functional
Method in brief: (§1)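 XTT-tetrazolium growth assay, cells exposed 72 h to six to seven concentrations per compound. Phenazine methosulfate-XTT added for 6 h at 37 °C, then absorbance read at 450 and 630 nm. IC50 derived from median-effect plot of dose-effect data.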

[2] = system: CCRF-CEM; assay: (§2) Cytotoxicity against human T-cell acute lymphocytic leukemia CCRF-CEM; format: functional, cell-based; method in brief: as §1
[3] = Cytotoxicity against human Glioblastoma multiformi DBTRG; format: functional; method in brief: as §1
[4] = system: Nucleic Acid; assay: Percentage of protein-linked DNA breaks.; format: functional; set-up: concentration or dose not given beside the values
Method in brief: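 Log-phase cells labeled 24 h with [14C]-thymidine, trypsinized, resuspended at 5 × 10⁵ cells/mL and shaken 1 h at 37 °C in suspension. Drug at 10 μM added for 0.5 h. Protein-linked DNA breaks quantified by potassium-SDS coprecipitation and reported as percentage.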

[5] = system: HONE1 cell line; assay: Cytotoxicity against human nasopharyngeal carcinoma HONE-1; format: functional, cell-based; method in brief: as §1
[6] = system: HT-29; assay: Cytotoxicity against human colon HT-29 cell line; format: functional, cell-based; method in brief: as §1
[7] = system: HepG2; assay: Cytotoxicity against human hepatoma Hepa-G2; format: functional, cell-based; method in brief: as §1
[8] = system: TSGH; assay: In vitro cytotoxicity against human TSGH; format: functional, cell-based; method in brief: as §1
[9] = system: MX1; assay: Cytotoxicity against human Breast carcinoma MX-1; format: functional, cell-based; method in brief: as §1
[10] = system: Nucleic Acid; assay: Percentage of protein-linked DNA breaks; Not determined; format: functional
[11] = system: CCRF-CEM; assay: as §2; format: cell-based; method in brief: as §1

SMILES: CCOC(=O)Nc1cc(CO)cc(Nc2c3ccccc3nc3ccccc23)c1
- IC50 [1]: 0.38 µM
- IC50 [2]: 0.057 µM
- IC50 [3]: 5 µM
- Activity [4]: 15%
- IC50 [5]: 0.07 µM
- IC50 [6]: 0.48 µM
- IC50 [7]: 0.46 µM
- IC50 [8]: 0.34 µM

SMILES: CCOC(=O)Nc1cc(COC(=O)CCCC(=O)Nc2cc(C(=O)Nc3cc(C(=O)NCCN(C)C)n(C)c3)n(C)c2)cc(Nc2c3ccccc3nc3ccccc23)c1
- IC50 [1]: 0.49 µM
- IC50 [2]: 2.04 µM
- IC50 [3]: 7.5 µM
- Activity [4]: 4.2%
- IC50 [5]: 0.13 µM
- IC50 [6]: 0.64 µM
- IC50 [7]: 0.63 µM
- IC50 [9]: 0.156 µM
- IC50 [8]: 1.2 µM

SMILES: CN(C)CCNC(=O)c1cc(NC(=O)CCC(=O)Nc2cc(CO)cc(Nc3c4ccccc4nc4ccccc34)c2)cn1C
- IC50 [1]: 7 µM
- IC50 [3]: 8.1 µM
- Activity [4]: 3.3%
- IC50 [5]: 0.85 µM
- IC50 [6]: 1.7 µM
- IC50 [7]: 4.2 µM
- IC50 [8]: 4.6 µM

SMILES: CCOC(=O)Nc1cc(COC(=O)CCC(=O)Nc2cc(C(=O)NCCN(C)C)n(C)c2)cc(Nc2c3ccccc3nc3ccccc23)c1
- IC50 [1]: 0.08 µM
- IC50 [2]: 6.85 µM
- IC50 [3]: 0.8 µM
- Activity [4]: 16.5%
- IC50 [5]: 0.06 µM
- IC50 [6]: 0.23 µM
- IC50 [7]: 0.09 µM
- IC50 [9]: 0.039 µM
- IC50 [8]: 0.08 µM

SMILES: CCOC(=O)Nc1cc(COC(=O)CCCC(=O)Nc2cc(C(=O)NCCN(C)C)n(C)c2)cc(Nc2c3ccccc3nc3ccccc23)c1
- IC50 [1]: 0.08 µM
- IC50 [2]: 17.6 µM
- IC50 [3]: 0.4 µM
- Activity [4]: 4.6%
- IC50 [5]: 0.8 µM
- IC50 [6]: 0.75 µM
- IC50 [7]: 0.08 µM
- IC50 [9]: 0.085 µM
- IC50 [8]: 1.2 µM

SMILES: Nc1cc(CO)cc(Nc2c3ccccc3nc3ccccc23)c1
- IC50 [1]: 0.86 µM
- IC50 [2]: 0.36 µM
- IC50 [3]: 3.5 µM
- Activity [10]: 10.5%
- IC50 [5]: 0.31 µM
- IC50 [6]: 0.88 µM
- IC50 [7]: 1.4 µM
- IC50 [8]: 0.45 µM

SMILES: CN(C)CCNC(=O)c1cc(NC(=O)c2cc(NC(=O)CCCC(=O)Nc3cc(CO)cc(Nc4c5ccccc5nc5ccccc45)c3)cn2C)cn1C
- IC50 [1]: 77.8 µM
- IC50 [3]: > 100 µM
- Activity [4]: 0%
- IC50 [5]: 63.9 µM
- IC50 [6]: > 100 µM
- IC50 [7]: 68 µM
- IC50 [8]: 36.4 µM

SMILES: CN(C)CCNC(=O)c1cc(NC(=O)CCCC(=O)Nc2cc(CO)cc(Nc3c4ccccc4nc4ccccc34)c2)cn1C
- IC50 [1]: 73.3 µM
- IC50 [3]: 73.6 µM
- Activity [4]: 0%
- IC50 [5]: 39 µM
- IC50 [6]: > 100 µM
- IC50 [7]: 100 µM
- IC50 [8]: 46.8 µM

SMILES: CN1CCN(c2ccc3nc(-c4ccc5nc(-c6ccc(OCCCC(=O)Nc7cc(CO)cc(Nc8c9ccccc9nc9ccccc89)c7)cc6)[nH]c5c4)[nH]c3c2)CC1
- IC50 [1]: > 100 µM
- IC50 [11]: > 100 µM
- IC50 [3]: > 100 µM
- IC50 [5]: > 100 µM
- IC50 [6]: > 100 µM
- IC50 [7]: > 100 µM
- IC50 [9]: > 100 µM
- IC50 [8]: > 100 µM

SMILES: CN(C)CCNC(=O)c1cc(NC(=O)c2cc(NC(=O)CCC(=O)Nc3cc(CO)cc(Nc4c5ccccc5nc5ccccc45)c3)cn2C)cn1C
- IC50 [1]: 8.6 µM
- IC50 [3]: 20 µM
- Activity [4]: 3.3%
- IC50 [5]: 2.4 µM
- IC50 [6]: 4.4 µM
- IC50 [7]: 7 µM
- IC50 [8]: 4.8 µM
